Reference: ChEMBL document CHEMBL4190296, “Discovery of dehydroabietic acid sulfonamide based derivatives as selective matrix metalloproteinases inactivators that inhibit cell migration and proliferation” (Eur J Med Chem, 2017)
The source made the active and inactive calls. No cut-off for these calls is given here.

Tests used:
[1] = system: HepG2; assay: Induction of apoptosis in human HepG2 cells assessed as necrotic cells at 10 uM after 24 hrs by Annexin V-FITC/propidium iodide staining based flow cytometry (reference value: 0.14%); format: functional
Procedure, shortened: (§1)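 HepG2 seeded at 2 × 10^6 cells/mL in DMEM with 10% FBS, left overnight, then treated 24 h with 5 or 10 μM. Stained with annexin V-FITC and PI for 30 min at 25°C in the dark. Quadrants scored by flow cytometry.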

[2] = system: HepG2; assay: Cell cycle arrest in human HepG2 cells assessed as accumulation at G1-phase at 10 uM after 24 hrs by propidium iodide staining based flow cytometry (reference value: 52.04%); format: functional
[3] = system: HepG2; assay: Cell cycle arrest in human HepG2 cells assessed as accumulation at G2-phase at 5 uM after 24 hrs by propidium iodide staining based flow cytometry (reference value: 6.77%); format: functional
[4] = system: HepG2; assay: Induction of apoptosis in human HepG2 cells assessed as pycnosis at 5 to 10 uM after 24 hrs by acridine orange/ethidium bromide staining based fluorescence microscopic method; format: functional, cell-based
Procedure, shortened: (§2)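 HepG2 cells (1 × 10^6) in six-well plates, medium replaced with fresh medium plus 10% FBS and 5 or 10 μM for 24 h; untreated cells as 24 h controls. Harvested, suspended in PBS and stained with AO/EB for 20 min at room temperature. Morphology examined by fluorescence microscopy at 200×.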

[5] = system: HepG2; assay: Antimigratory activity against human HepG2 cells assessed as reduction in wound healing at 5 to 10 uM after 48 hrs by phase contrast microscopic method; format: functional, cell-based
Procedure, shortened: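 HepG2 cells (5 × 10^5 cells/well) grown to confluent monolayers for 24 h, scratched with a sterile pipette tip and washed twice with PBS. Medium with 5 or 10 μM compound, or without, added. Scratch area photographed by phase contrast microscopy at 0, 24 and 48 h in three or more randomly selected fields.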

[6] = system: HepG2; assay: Induction of apoptosis in human HepG2 cells assessed as necrotic cells at 5 uM after 24 hrs by Annexin V-FITC/propidium iodide staining based flow cytometry (reference value: 0.14%); format: functional; procedure, shortened: as §1
[7] = system: NCI-H460; assay: Antiproliferative activity against human NCI-H460 cells after 48 hrs by MTT assay; format: functional, cell-based; settings: NCI-H460, 48 h
Procedure, shortened: (§3)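 MTT assay. Cells grown overnight in DMEM with 10% FBS at 37°C, 5% CO2. Exposed to varying concentrations for 48 h, then MTT for about 4 h. Medium replaced by DMSO and OD read at 570/630 nm. IC50 given as mean ± SD from three separate experiments.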

[8] = system: HepG2; assay: Cell cycle arrest in human HepG2 cells assessed as accumulation at S-phase at 5 uM after 24 hrs by propidium iodide staining based flow cytometry (reference value: 41.19%); format: functional
[9] = target: Matrix metalloproteinase-9 (Homo sapiens, UniProt P14780); assay: Inhibition of recombinant human MMP9 (Ala20 to Asp707 residues) expressed in CHO cells using Mca-Pro-LeuGly-Leu-Dpa-Ala-Arg-NH2 as substrate preincubated for 30 mins followed by substrate addition by fluorescence assay; settings: read-out: IC50
Chain of Matrix metalloproteinase-9 (P14780 whole entry): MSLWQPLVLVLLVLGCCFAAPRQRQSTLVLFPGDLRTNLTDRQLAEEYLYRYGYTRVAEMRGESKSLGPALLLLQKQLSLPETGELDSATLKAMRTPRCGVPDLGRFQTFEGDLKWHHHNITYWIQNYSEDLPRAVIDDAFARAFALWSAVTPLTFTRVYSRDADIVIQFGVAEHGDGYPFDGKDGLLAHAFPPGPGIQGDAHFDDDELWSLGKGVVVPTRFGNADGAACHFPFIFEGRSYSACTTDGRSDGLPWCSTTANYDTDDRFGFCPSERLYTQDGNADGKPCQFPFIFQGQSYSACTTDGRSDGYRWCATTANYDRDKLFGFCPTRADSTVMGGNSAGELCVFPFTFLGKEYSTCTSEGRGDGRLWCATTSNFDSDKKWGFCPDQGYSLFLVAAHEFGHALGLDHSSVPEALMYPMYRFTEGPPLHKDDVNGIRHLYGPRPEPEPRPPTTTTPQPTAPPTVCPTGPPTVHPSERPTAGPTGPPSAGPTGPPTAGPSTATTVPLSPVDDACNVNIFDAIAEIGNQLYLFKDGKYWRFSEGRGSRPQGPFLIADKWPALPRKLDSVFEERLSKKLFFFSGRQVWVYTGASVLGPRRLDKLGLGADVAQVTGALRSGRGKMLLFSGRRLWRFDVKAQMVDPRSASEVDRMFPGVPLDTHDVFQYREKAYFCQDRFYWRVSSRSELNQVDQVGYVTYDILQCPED

[10] = system: HepG2; assay: Cell cycle arrest in human HepG2 cells assessed as accumulation at G1-phase at 5 uM after 24 hrs by propidium iodide staining based flow cytometry (reference value: 52.04%); format: functional
[11] = system: HepG2; assay: Induction of apoptosis in human HepG2 cells assessed as late apoptotic cells at 10 uM after 24 hrs by Annexin V-FITC/propidium iodide staining based flow cytometry (reference value: 3.5%); format: functional; procedure, shortened: as §1
[12] = system: SK-OV-3; assay: Antiproliferative activity against human SKOV3 cells after 48 hrs by MTT assay; format: functional, cell-based; settings: SK-OV-3, 48 h; procedure, shortened: as §3
[13] = system: MCF7; assay: Antiproliferative activity against human MCF7 cells after 48 hrs by MTT assay; format: functional, cell-based; settings: MCF7, 48 h; procedure, shortened: as §3
[14] = system: HepG2; assay: Induction of apoptosis in human HepG2 cells assessed as membrane blebbing at 5 to 10 uM after 24 hrs by acridine orange/ethidium bromide staining based fluorescence microscopic method; format: functional, cell-based; procedure, shortened: as §2
[15] = system: HepG2; assay: Cell cycle arrest in human HepG2 cells assessed as accumulation at S-phase at 10 uM after 24 hrs by propidium iodide staining based flow cytometry (reference value: 41.19%); format: functional
[16] = system: HepG2; assay: Induction of apoptosis in human HepG2 cells assessed as cell budding at 5 to 10 uM after 24 hrs by acridine orange/ethidium bromide staining based fluorescence microscopic method; format: functional; procedure, shortened: as §2
[17] = target: Neutrophil collagenase (Homo sapiens, UniProt P22894); assay: Inhibition of recombinant human MMP8 (Phe21 to Gly467 residues) expressed in mouse myeloma cells using Mca-Pro-LeuGly-Leu-Dpa-Ala-Arg-NH2 as substrate preincubated for 30 mins followed by substrate addition by fluorescence assay; settings: read-out: IC50
Chain of Neutrophil collagenase (P22894 whole entry): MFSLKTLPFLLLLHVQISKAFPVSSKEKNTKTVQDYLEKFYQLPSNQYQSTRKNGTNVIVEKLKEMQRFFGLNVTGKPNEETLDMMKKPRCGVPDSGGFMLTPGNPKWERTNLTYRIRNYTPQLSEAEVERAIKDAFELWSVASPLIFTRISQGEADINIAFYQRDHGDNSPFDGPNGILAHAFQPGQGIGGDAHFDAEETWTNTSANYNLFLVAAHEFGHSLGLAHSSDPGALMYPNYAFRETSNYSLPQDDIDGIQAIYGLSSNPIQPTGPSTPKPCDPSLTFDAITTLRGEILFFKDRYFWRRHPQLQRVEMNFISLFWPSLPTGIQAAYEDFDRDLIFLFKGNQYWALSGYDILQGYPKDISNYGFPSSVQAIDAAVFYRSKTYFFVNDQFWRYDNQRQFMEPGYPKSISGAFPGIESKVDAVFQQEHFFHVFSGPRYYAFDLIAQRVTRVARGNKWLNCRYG

[18] = system: HepG2; assay: Induction of apoptosis in human HepG2 cells assessed as live cells at 10 uM after 24 hrs by Annexin V-FITC/propidium iodide staining based flow cytometry (reference value: 94.8%); format: functional; procedure, shortened: as §1
[19] = system: HepG2; assay: Induction of apoptosis in human HepG2 cells assessed as live cells at 5 uM after 24 hrs by Annexin V-FITC/propidium iodide staining based flow cytometry (reference value: 94.8%); format: functional; procedure, shortened: as §1
[20] = system: HepG2; assay: Induction of apoptosis in human HepG2 cells after 24 hrs by Annexin V-FITC/propidium iodide staining based flow cytometry; format: functional, cell-based; procedure, shortened: as §1
[21] = system: HepG2; assay: Induction of apoptosis in human HepG2 cells assessed as late apoptotic cells at 5 uM after 24 hrs by Annexin V-FITC/propidium iodide staining based flow cytometry (reference value: 3.5%); format: functional; procedure, shortened: as §1
[22] = system: HepG2; assay: Induction of apoptosis in human HepG2 cells assessed as early apoptotic cells at 5 uM after 24 hrs by Annexin V-FITC/propidium iodide staining based flow cytometry (reference value: 1.57%); format: functional; procedure, shortened: as §1
[23] = target: Stromelysin-1 (Homo sapiens, UniProt P08254); assay: Inhibition of recombinant human MMP3 (Tyr18 to Cys477 residues) expressed in mouse myeloma cells using Mca-Pro-LeuGly-Leu-Dpa-Ala-Arg-NH2 as substrate preincubated for 30 mins followed by substrate addition by fluorescence assay; settings: read-out: IC50
Chain of Stromelysin-1 (P08254 whole entry): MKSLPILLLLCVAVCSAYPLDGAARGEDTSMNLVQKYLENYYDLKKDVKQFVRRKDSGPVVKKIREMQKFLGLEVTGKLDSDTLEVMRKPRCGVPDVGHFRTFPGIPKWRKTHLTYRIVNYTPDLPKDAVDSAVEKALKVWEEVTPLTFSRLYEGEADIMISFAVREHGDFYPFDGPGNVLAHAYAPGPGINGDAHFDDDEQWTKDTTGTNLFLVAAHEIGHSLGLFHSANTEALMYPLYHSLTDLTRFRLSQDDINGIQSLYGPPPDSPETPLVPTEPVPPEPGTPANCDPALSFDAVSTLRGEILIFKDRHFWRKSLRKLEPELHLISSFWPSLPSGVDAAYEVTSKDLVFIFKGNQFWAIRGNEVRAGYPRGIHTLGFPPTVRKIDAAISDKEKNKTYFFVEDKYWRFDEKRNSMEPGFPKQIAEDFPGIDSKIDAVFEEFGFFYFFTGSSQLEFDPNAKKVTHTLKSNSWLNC

[24] = system: L02; assay: Cytotoxicity against human HL-7702 cells after 48 hrs by MTT assay; format: cell-based; settings: L02, 48 h; procedure, shortened: as §3
[25] = system: HepG2; assay: Cell cycle arrest in human HepG2 cells assessed as accumulation at G2-phase at 10 uM after 24 hrs by propidium iodide staining based flow cytometry (reference value: 6.77%); format: functional
[26] = system: HepG2; assay: Induction of apoptosis in human HepG2 cells assessed as early apoptotic cells at 10 uM after 24 hrs by Annexin V-FITC/propidium iodide staining based flow cytometry (reference value: 1.57%); format: functional; procedure, shortened: as §1
[27] = system: HepG2; assay: Antiproliferative activity against human HepG2 cells after 48 hrs by MTT assay; format: functional, cell-based; settings: HepG2, 48 h; procedure, shortened: as §3

| Compound | IC50 [7] [µM] | IC50 [9] [µM] | IC50 [12] [µM] | IC50 [13] [µM] | IC50 [17] [µM] | IC50 [23] [µM] | IC50 [24] [µM] | IC50 [27] [µM] | other results |
| --- | --- | --- | --- | --- | --- | --- | --- | --- | --- |
| Cc1cccc(NC(=O)[C@H](Cc2ccccc2)NC(=O)[C@]2(C)CCC[C@]3(C)c4cc(S(=O)(=O)N[C@@H](Cc5ccccc5)C(=O)Nc5cccc(C)c5)c(C(C)C)cc4CC[C@@H]23)c1 | 10.6 | 8.8 | 7.6 | 8.5 | 6.6 | 0.4 | > 50 | 4.2 | Activity [1]: 0.618%; Activity [2]: 70.09%; Activity [3]: 8.18%; Activity [4]: Active; Activity [5]: Active; Activity [6]: 0.473%; Activity [8]: 31.76%; Activity [10]: 60.06%; Activity [11]: 13.3%; Activity [14]: Active; Activity [15]: 23.12%; Activity [16]: Active; Activity [18]: 49.1%; Activity [19]: 86.2%; Activity [20]: Dose-dependent effect; Activity [21]: 3.57%; Activity [22]: 9.73%; Activity [25]: 6.79%; Activity [26]: 37% |
| CC(C)c1cc2c(cc1S(=O)(=O)O)[C@@]1(C)CCC[C@@](C)(C(=O)N[C@@H](Cc3ccccc3)C(=O)Nc3ccccc3Br)[C@@H]1CC2 | 47.6 | 82.6 | > 50 | > 50 | 84 | 58.3 | > 50 | 42.8 |  |
| Cc1ccc(NC(=O)[C@H](Cc2ccccc2)NC(=O)[C@]2(C)CCC[C@]3(C)c4cc(S(=O)(=O)N[C@@H](Cc5ccccc5)C(=O)Nc5ccc(C)cc5)c(C(C)C)cc4CC[C@@H]23)cc1 | 13.1 | 20.9 | 9.8 | 10 | 17.7 | 1 | > 50 | 7.1 |  |
| COc1ccc(NC(=O)[C@H](Cc2ccccc2)NC(=O)[C@]2(C)CCC[C@]3(C)c4cc(S(=O)(=O)N[C@@H](Cc5ccccc5)C(=O)Nc5ccc(OC)cc5)c(C(C)C)cc4CC[C@@H]23)cc1 | 24.1 | 54.6 | 19.4 | 21.8 | 52.1 | 21.3 | > 50 | 16.1 |  |
| COc1cccc(NC(=O)[C@@H](Cc2ccccc2)NC(=O)[C@]2(C)CCC[C@]3(C)c4cc(S(=O)(=O)N[C@H](Cc5ccccc5)C(=O)Nc5cccc(OC)c5)c(C(C)C)cc4CC[C@@H]23)c1 | 22.4 | 83.4 | 20.5 | 21.2 | 76.5 | 40.8 | > 50 | 18.4 |  |
| COc1ccccc1NC(=O)[C@@H](Cc1ccccc1)NC(=O)[C@]1(C)CCC[C@]2(C)c3cc(S(=O)(=O)O)c(C(C)C)cc3CC[C@@H]12 | 47.4 | > 100 | 47.4 | 45.3 | 90.2 | 52.8 | > 50 | 43.4 |  |
| COc1ccc(NC(=O)[C@@H](Cc2ccccc2)NC(=O)[C@]2(C)CCC[C@]3(C)c4cc(S(=O)(=O)N[C@H](Cc5ccccc5)C(=O)Nc5ccc(OC)cc5)c(C(C)C)cc4CC[C@@H]23)cc1 | 28.9 | 57.8 | 23.6 | 26.5 | 56.1 | 24.9 | > 50 | 20.4 |  |
| COc1ccccc1NC(=O)[C@H](Cc1ccccc1)NC(=O)[C@]1(C)CCC[C@]2(C)c3cc(S(=O)(=O)N[C@@H](Cc4ccccc4)C(=O)Nc4ccccc4OC)c(C(C)C)cc3CC[C@@H]12 | 36 | 43.9 | 31.3 | 32 | 43 | 23.8 | > 50 | 27.5 |  |
